Results: PMC2606940 (The Journal of General Physiology, 2009)
Where a chain is given by its changes, count along the chain named. Like-named read-outs stand apart in the source and are kept apart here.

Key:
[1] = target: T1, CLC-0 E166C/E127Q mutant (E127Q/K519) (Torpedo marmorata, UniProt P21564, C212S/E127Q/E166C); type: cell-based; conditions: for IC50: read-out: Apparent affinity (K1/2)
T1 sequence (P21564 1-805 E127Q/E166C/C212S): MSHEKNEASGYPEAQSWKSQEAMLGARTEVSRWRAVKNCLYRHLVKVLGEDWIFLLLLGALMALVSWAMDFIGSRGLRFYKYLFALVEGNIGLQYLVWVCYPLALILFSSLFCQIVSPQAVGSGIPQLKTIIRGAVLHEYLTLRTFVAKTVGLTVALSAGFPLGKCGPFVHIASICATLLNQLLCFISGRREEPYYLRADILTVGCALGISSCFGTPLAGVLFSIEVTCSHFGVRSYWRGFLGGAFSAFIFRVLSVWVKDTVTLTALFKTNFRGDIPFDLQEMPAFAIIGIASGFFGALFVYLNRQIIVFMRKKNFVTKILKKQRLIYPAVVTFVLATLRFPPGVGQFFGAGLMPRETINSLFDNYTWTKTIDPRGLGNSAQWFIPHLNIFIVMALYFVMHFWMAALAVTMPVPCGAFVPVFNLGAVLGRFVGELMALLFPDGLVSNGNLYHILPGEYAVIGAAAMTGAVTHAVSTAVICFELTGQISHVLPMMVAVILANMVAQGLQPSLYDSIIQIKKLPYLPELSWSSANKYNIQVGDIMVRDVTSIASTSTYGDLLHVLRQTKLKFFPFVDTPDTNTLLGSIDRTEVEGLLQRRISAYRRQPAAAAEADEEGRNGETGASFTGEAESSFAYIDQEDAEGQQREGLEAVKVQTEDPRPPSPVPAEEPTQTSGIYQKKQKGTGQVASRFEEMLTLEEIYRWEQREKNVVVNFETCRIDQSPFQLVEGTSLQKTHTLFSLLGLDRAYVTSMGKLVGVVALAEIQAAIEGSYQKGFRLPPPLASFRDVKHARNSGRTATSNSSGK
Method in brief: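 CLC-0 mutants in the C212S background were transfected into HEK293 cells with lipofectamine and recorded 1–3 d later as excised inside-out patches. Both sides held 130 mM NaCl, 5 mM MgCl2, 10 mM HEPES and 1 mM EGTA, pH 7.4. CPA was perfused continuously onto the cytoplasmic face. Steady-state current over the last 10 ms was normalized to bracketing blocker-free controls and fitted to a Langmuir function for K1/2. Values are mean ± SEM of ~4–6 patches.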

CLC-0 E166A mutant [2] = target: T2, CLC-0 E166A mutant (Torpedo marmorata, UniProt P21564, C212S/E166A); conditions: ref Traverso et al., 2003; cited from earlier work
T2 sequence (P21564 1-805 E166A/C212S): T1 sequence (P21564 1-805 E127Q/E166C/C212S) with Q127E, C166A

CLC-0 E166A mutant [3] = target: T2, CLC-0 E166A mutant; assay: Single-channel recordings, channels expressed in Xenopus oocytes; type: cell-based; conditions: 0.1 mM CPA cytoplasmic side; −100 mV
Method in brief: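 Single channels were expressed in Xenopus oocytes from cRNA made from a pBluescript construct. Currents were recorded at −100 mV with cytoplasmic CPA at 100 μM, filtered at 200 Hz (four-pole Bessel) and digitized at 1 kHz. Average dwell time of nonconducting events was analysed from the single-channel traces.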

Work on `O=C(O)COc1ccc(Cl)cc1` [CPA, p-chlorophenoxy acetate] yielded an IC50 ([1]; −40 mV) of 491 ± 58 µM, an IC50 ([1]; −60 mV) of 228 ± 23 µM and an IC50 ([1]; −80 mV) of 113 ± 10 µM. For the same molecule, the IC50 ([1]; −100 mV) was 57 ± 4 µM, the IC50 ([1]; −120 mV) was 33 ± 3 µM and the IC50 ([1]; −140 mV) was 21 ± 2 µM. For the same molecule, the IC50 ([1]; −160 mV) was 15 ± 2 µM, the apparent koff ([1]; −160 mV) was 17.9 s⁻¹ and the apparent kon ([1]; −160 mV) was 760000 M⁻¹ s⁻¹. The “CPA-blocking affinity of E166A relative to wild-type channel (higher)” value (CLC-0 E166A mutant [2]) was over 100 fold and the “averaged time of nonconducting (blocked) events” value (CLC-0 E166A mutant [3]) was about 55 ms.
